Laboratory results: ChEMBL document CHEMBL1649151, “Urinary bactericidal activity of Doripenem versus that of levofloxacin in patients with complicated urinary tract infections or pyelonephritis” (Antimicrob Agents Chemother, 2009)
In brackets after ≈: the same amount, converted by molar mass.

What was measured:
Escherichia coli [1] = assay: Antimicrobial activity against Escherichia coli 1949821 B-M isolated from patient with pyelonephritis assessed as >3-log reduction in urinary bacterial titer after 24 hrs; assay type: functional, Urine
In short: (§1)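 Urine was collected on day 3 of i.v. therapy (steady state) over 4-h intervals from infusion start (0–4 to 20–24 h), stored at –80°C and sterile filtered. It was serially diluted twofold (1:0 up to 1:131,072) in the patient's own pre-dose drug-free urine. Microdilution used a final inoculum of 1.0 x 10^6 to 9.5 x 10^6 CFU/ml, incubated 18 h at 37°C in air. 10 µl was subcultured onto 5% blood Columbia agar for 24 h at 37°C. The bactericidal endpoint was >99.9% (>3-log) kill, reported as a reciprocal titer.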

Enterococcus faecalis [2] = assay: Antimicrobial activity against Enterococcus faecalis 1780065 B-B isolated from patient with pyelonephritis assessed as >3-log reduction in urinary bacterial titer after 24 hrs; assay type: functional, Urine
In short: (§2)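 Urine was collected before dosing and on day 3 of i.v. therapy (steady state), in 4-h intervals from infusion start (0–4 to 20–24 h), stored at −80°C and sterile filtered. It was serially diluted twofold (1:0 to 1:131,072) in the patient's drug-free pre-dose urine. Microdilution used an inoculum of 1.0 x 10^6–9.5 x 10^6 CFU/ml, incubated 18 h at 37°C, then subcultured 24 h on blood agar. The endpoint was >99.9% kill, reported as reciprocal titer.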

Pseudomonas aeruginosa [3] = assay: Antimicrobial activity against Pseudomonas aeruginosa 1134642 isolated from patient with pyelonephritis assessed as >3-log reduction in urinary bacterial titer after 24 hrs; assay type: functional, Urine
In short: (§3)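 Patient urine was collected on day 3 of i.v. therapy (steady state) over 4-h intervals after infusion start, stored at –80°C, and sterile filtered. It was twofold serially diluted (1:0 to 1:131,072) in the patient's own pre-dose drug-free urine, inoculated to 1.0 x 10^6–9.5 x 10^6 CFU/ml, and incubated for 18 h at 37°C. Subcultures were grown on blood agar for 24 h. The UBT is the reciprocal of the highest dilution giving >99.9% kill.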

Escherichia coli [4] = assay: Antimicrobial activity against Escherichia coli 1135121 isolated from patient with pyelonephritis assessed as >3-log reduction in urinary bacterial titer after 24 hrs; assay type: functional, Urine; in short: as §2
Pseudomonas aeruginosa [5] = assay: Antimicrobial activity against Pseudomonas aeruginosa […] assessed as >3-log reduction in urinary bacterial titer after 24 hrs; assay type: functional, Urine; in short: as §3
Enterococcus faecalis [6] = assay: Antimicrobial activity against Enterococcus faecalis 1780065 B-B isolated from patient with pyelonephritis assessed as >3-log reduction in urinary bacterial titer after 20 hrs; assay type: functional, Urine; in short: as §2
Escherichia coli [7] = assay: Antimicrobial activity against Escherichia coli 1949820 B-N isolated from patient with pyelonephritis assessed as >3-log reduction in urinary bacterial titer after 20 hrs; assay type: functional, Urine; in short: as §1
Staphylococcus aureus [8] = assay: Antimicrobial activity against Staphylococcus aureus 1134684 isolated from patient with pyelonephritis assessed as >3-log reduction in urinary bacterial titer after 20 hrs; assay type: functional, Urine; in short: as §3
Pseudomonas aeruginosa [9] = assay: Antimicrobial activity against Pseudomonas aeruginosa 1134642 isolated from patient with pyelonephritis assessed as >3-log reduction in urinary bacterial titer after 20 hrs; assay type: functional, Urine; in short: as §3
Proteus mirabilis [10] = assay: Antimicrobial activity against Proteus mirabilis 1134841 isolated from patient with pyelonephritis assessed as >3-log reduction in urinary bacterial titer after 20 hrs; assay type: functional, Urine; in short: as §3
Pseudomonas aeruginosa [11] = assay: Antimicrobial activity against Pseudomonas aeruginosa […] assessed as >3-log reduction in urinary bacterial titer after 20 hrs; assay type: functional, Urine; in short: as §3
Enterococcus faecalis [12] = assay: Antimicrobial activity against Enterococcus faecalis 1780065 B-B isolated from patient with pyelonephritis assessed as >3-log reduction in urinary bacterial titer after 16 hrs; assay type: functional, Urine; in short: as §2
Staphylococcus aureus [13] = assay: Antimicrobial activity against Staphylococcus aureus 1134684 isolated from patient with pyelonephritis assessed as >3-log reduction in urinary bacterial titer after 16 hrs; assay type: functional, Urine; in short: as §3
Pseudomonas aeruginosa [14] = assay: Antimicrobial activity against Pseudomonas aeruginosa 1134642 isolated from patient with pyelonephritis assessed as >3-log reduction in urinary bacterial titer after 16 hrs; assay type: functional, Urine; in short: as §3
Proteus mirabilis [15] = assay: Antimicrobial activity against Proteus mirabilis 1134841 isolated from patient with pyelonephritis assessed as >3-log reduction in urinary bacterial titer after 16 hrs; assay type: functional, Urine; in short: as §3
Enterococcus faecalis [16] = assay: Antimicrobial activity against Enterococcus faecalis 1780065 B-B isolated from patient with pyelonephritis assessed as >3-log reduction in urinary bacterial titer after 12 hrs; assay type: functional, Urine; in short: as §2
Escherichia coli [17] = assay: Antimicrobial activity against Escherichia coli 1949820 B-N isolated from patient with pyelonephritis assessed as >3-log reduction in urinary bacterial titer after 12 hrs; assay type: functional, Urine; in short: as §1
Pseudomonas aeruginosa [18] = assay: Antimicrobial activity against Pseudomonas aeruginosa 1134642 isolated from patient with pyelonephritis assessed as >3-log reduction in urinary bacterial titer after 12 hrs; assay type: functional, Urine; in short: as §3
Escherichia coli [19] = assay: Antimicrobial activity against Escherichia coli 1135121 isolated from patient with pyelonephritis assessed as >3-log reduction in urinary bacterial titer after 12 hrs; assay type: functional, Urine; in short: as §2
Pseudomonas aeruginosa [20] = assay: Antimicrobial activity against Pseudomonas aeruginosa […] assessed as >3-log reduction in urinary bacterial titer after 12 hrs; assay type: functional, Urine; in short: as §3
Enterococcus faecalis [21] = assay: Antimicrobial activity against Enterococcus faecalis 1780065 B-B isolated from patient with pyelonephritis assessed as >3-log reduction in urinary bacterial titer after 8 hrs; assay type: functional, Urine; in short: as §2
Escherichia coli [22] = assay: Antimicrobial activity against Escherichia coli 1949820 B-N isolated from patient with pyelonephritis assessed as >3-log reduction in urinary bacterial titer after 8 hrs; assay type: functional, Urine; in short: as §1
Pseudomonas aeruginosa [23] = assay: Antimicrobial activity against Pseudomonas aeruginosa 1134642 isolated from patient with pyelonephritis assessed as >3-log reduction in urinary bacterial titer after 8 hrs; assay type: functional, Urine; in short: as §3
Escherichia coli [24] = assay: Antimicrobial activity against Escherichia coli 1135121 isolated from patient with pyelonephritis assessed as >3-log reduction in urinary bacterial titer after 8 hrs; assay type: functional, Urine; in short: as §2
Pseudomonas aeruginosa [25] = assay: Antimicrobial activity against Pseudomonas aeruginosa ATCC 27853 isolated from patient with pyelonephritis assessed as >3-log reduction in urinary bacterial titer after 8 hrs; assay type: functional, Urine; in short: as §3
Enterococcus faecalis [26] = assay: Antimicrobial activity against Enterococcus faecalis 1780065 B-B isolated from patient with pyelonephritis assessed as >3-log reduction in urinary bacterial titer after 4 hrs; assay type: functional, Urine; in short: as §2
Staphylococcus aureus [27] = assay: Antimicrobial activity against Staphylococcus aureus 1134684 isolated from patient with pyelonephritis assessed as >3-log reduction in urinary bacterial titer after 4 hrs; assay type: functional, Urine; in short: as §3
Pseudomonas aeruginosa [28] = assay: Antimicrobial activity against Pseudomonas aeruginosa […] assessed as >3-log reduction in urinary bacterial titer after 4 hrs; assay type: functional, Urine; in short: as §3
[29] = test system: Staphylococcus epidermidis; assay: Antimicrobial activity against Staphylococcus epidermidis 1949822 B-J isolated from patient with pyelonephritis by Etest; assay type: functional
Escherichia coli [30] = assay: Antimicrobial activity against Escherichia coli 1949821 B-M isolated from patient with pyelonephritis by Etest; assay type: functional
Escherichia coli [31] = assay: Antimicrobial activity against Escherichia coli 1949820 B-N isolated from patient with pyelonephritis by Etest; assay type: functional
Staphylococcus aureus [32] = assay: Antimicrobial activity against Staphylococcus aureus 1134684 isolated from patient with pyelonephritis by Etest; assay type: functional
Pseudomonas aeruginosa [33] = assay: Antimicrobial activity against Pseudomonas aeruginosa 1134642 isolated from patient with pyelonephritis by Etest; assay type: functional
Proteus mirabilis [34] = assay: Antimicrobial activity against Proteus mirabilis 1134841 isolated from patient with pyelonephritis by Etest; assay type: functional
Escherichia coli [35] = assay: Antimicrobial activity against Escherichia coli 1135121 isolated from patient with pyelonephritis by Etest; assay type: functional
[36] = Drug excretion in pyelonephritis patient urine at 250 mg/kg, iv administered every 24 hrs; assay type: ADME, organism-based; design: dose 250 mg/kg, route intravenous; details: human, read-out: Activity

SMILES	Time (Escherichia coli [1]) [h]	Time (Enterococcus faecalis [2]) [h]	urinary bactericidal titer (Pseudomonas aeruginosa [3]) [reciprocal titer]	urinary bactericidal titer (Escherichia coli [4]) [reciprocal titer]	urinary bactericidal titer (Pseudomonas aeruginosa [5]) [reciprocal titer]	urinary bactericidal titer (Enterococcus faecalis [6]) [reciprocal titer]	urinary bactericidal titer (Staphylococcus aureus [8]) [reciprocal titer]	urinary bactericidal titer (Pseudomonas aeruginosa [9]) [reciprocal titer]	urinary bactericidal titer (Proteus mirabilis [10]) [reciprocal titer]	urinary bactericidal titer (Pseudomonas aeruginosa [11]) [reciprocal titer]	Time (Enterococcus faecalis [12]) [h]	urinary bactericidal titer (Staphylococcus aureus [13]) [reciprocal titer]	urinary bactericidal titer (Pseudomonas aeruginosa [14]) [reciprocal titer]	urinary bactericidal titer (Proteus mirabilis [15]) [reciprocal titer]	urinary bactericidal titer (Enterococcus faecalis [16]) [reciprocal titer]	urinary bactericidal titer (Pseudomonas aeruginosa [18]) [reciprocal titer]	urinary bactericidal titer (Escherichia coli [19]) [titer]	urinary bactericidal titer (Pseudomonas aeruginosa [20]) [reciprocal titer]	Time (Enterococcus faecalis [21]) [h]	urinary bactericidal titer (Escherichia coli [22]) [titer]	also measured
C[C@@H](O)[C@H]1C(=O)N2C(C(=O)O)=C(S[C@@H]3CN[C@H](CNS(N)(=O)=O)C3)[C@H](C)[C@H]12 [DORIPENEM]	5120	32	1280	4096	512	256	8	4096	8192	4096	48	4	2048	1540	192	6140	65500	3070	32	12300	urinary bactericidal titer (Escherichia coli [7]): 32800; urinary bactericidal titer (Escherichia coli [17]): 32800; urinary bactericidal titer (Pseudomonas aeruginosa [23]): 1024 reciprocal titer; urinary bactericidal titer (Escherichia coli [24]): 24600 titer; urinary bactericidal titer (Pseudomonas aeruginosa [25]): 1024 reciprocal titer; urinary bactericidal titer (Enterococcus faecalis [26]): 128 reciprocal titer; urinary bactericidal titer (Staphylococcus aureus [27]): 8 reciprocal titer; urinary bactericidal titer (Pseudomonas aeruginosa [28]): 2048 reciprocal titer; MIC [29]: > 32 µg/mL; MIC (Escherichia coli [30]): ≤ 0.015 µg/mL; MIC (Escherichia coli [31]): 0.03 µg/mL (≈ 0.0713 µM); MIC (Staphylococcus aureus [32]): 32 µg/mL (≈ 76.1 µM); MIC (Pseudomonas aeruginosa [33]): 2 µg/mL (≈ 4.76 µM); MIC (Proteus mirabilis [34]): 0.03 µg/mL (≈ 0.0713 µM); MIC (Escherichia coli [35]): ≤ 0.015 µg/mL; dose excreted at 24 h [36]: 80%
C[C@H]1COc2c(N3CCN(C)CC3)c(F)cc3c(=O)c(C(=O)O)cn1c23.C[C@H]1COc2c(N3CCN(C)CC3)c(F)cc3c(=O)c(C(=O)O)cn1c23.O [LEVOFLOXACIN]	40	6	0	2	4	8	2	1	0	6	16	4	1	0	16	1	3	8	16	2	Time (Escherichia coli [7]): 1 h; Time (Escherichia coli [17]): 0.5 h; urinary bactericidal titer (Pseudomonas aeruginosa [23]): 2 reciprocal titer; urinary bactericidal titer (Escherichia coli [24]): 8 titer; urinary bactericidal titer (Pseudomonas aeruginosa [25]): 16 reciprocal titer; urinary bactericidal titer (Enterococcus faecalis [26]): 32 reciprocal titer; urinary bactericidal titer (Staphylococcus aureus [27]): 8 reciprocal titer; urinary bactericidal titer (Pseudomonas aeruginosa [28]): 16 reciprocal titer; MIC [29]: 8 µg/mL; MIC (Escherichia coli [30]): 0.125 µg/mL; MIC (Escherichia coli [31]): 8 µg/mL; MIC (Staphylococcus aureus [32]): 4 µg/mL; MIC (Pseudomonas aeruginosa [33]): 16 µg/mL; MIC (Proteus mirabilis [34]): > 8 µg/mL; MIC (Escherichia coli [35]): 4 µg/mL; dose excreted at 24 h [36]: 80%
